Here are results for 16 compounds from PubChem BioAssay.

Activity calls are given as the source filed them.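 How the source made its calls, unless noted: active means viability at or under a set limit in both replicates, limit being median viability minus 3 SD (cut at about 48% in these data, passing the limit was not always enough); inconclusive means at or under the limit in just one replicate; inactive means at or above the limit in both replicates.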

Assay [1] in a line: reducers of endogenous Her2 protein level, primary screen, SKBR3 breast tumor cells, AlphaScreen, ATP viability (AID 461;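 active means Her2 level under about 52% in both replicate screens, with viability over 70% of control, limit read from the data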;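 on Her2 level: lower value means less Her2 protein in the cells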;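 on viability: percent of carrier control wells set as 100% viability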). To be noted: 18-24 h, measured here: SKBR3 viability, ATP luminescence, at 10 µM.
Assay [2] addresses Receptor tyrosine-protein kinase erbB-2 (Homo sapiens) (UniProt P04626). The description is as above. To be noted: 18-24 h, at 10 µM, stronger effect = lower value.
The nature of assay [3]: SK-BR-3 cell growth inhibitors, pilot screen, 24 h, human (AID 572;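 active means viability at or below 10% of carrier control in both of two separate runs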;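 further: compound exposure lasted between 18 and 24 h rather than exactly 24 h; 100% = carrier-treated control wells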). To be noted: SK-BR-3 viability, CellTiter-Glo luminescence, at 10 µM, stronger effect = lower value. For orientation: ATP-based viability assays read luminescence as a measure of living cells.
A short description of assay [4]: HUVEC growth inhibition – cell-based, human, primary screen (AID 575;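 active means viability at or below 30% in both replicate assays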;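 further: 100% = median of untreated cell wells with 0.1% DMSO on each plate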). To be noted: HUVEC proliferation, CellTiter-Glo luminescence, 72 h; at 10 µM; stronger effect = lower value. The method in brief: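 Material: primary human umbilical vein endothelial cells / Schedule: 72 h exposure, 37 °C, 5% CO2, 30 min RT equilibration / Signal: ATP-based CellTiter-Glo luminescent read / Read-out basis: percent of median DMSO-control luminescence / Control set: 32 DMSO-only cell-control wells (high), 32 MePR drug-control wells (low) per plate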

Assay [5] can be described thus: growth inhibitors of H69AR lung tumor, primary screen, human, duplicate replicates (AID 580).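 Further: 100% = mean luminescence of untreated wells and 0% = no signal.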 To be noted: H69AR lung tumor cells viability, ATP luminescence, 72 h; at 10 µM; stronger effect = lower value.
A short description of assay [6]: reversal of MRP1-mediated doxorubicin resistance, pilot screen, H69AR cells, doxorubicin co-treatment (AID 601;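 active means viability loss from added drug above about 55%, and viability with drug at most 40%, in both replicates, limit read from the data, passing the limit was not always enough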). To be noted: CellTiter-Glo, 72 h, at 10 µM; for differential viability (reversal): stronger effect = higher value.
Assay [7] in a line: 384-well plate pilot, post-Golgi transport modulator project, inhibition of yeast transport mutant growth (AID 636; in the data active means inhibition above about 31%). Particulars: absorbance 615 nm, about 18 h, stronger effect = higher value.
Assay [8] can be described thus: growth suppression of yeast trafficking mutant, preliminary HTS, modulators of trafficking downstream of Golgi apparatus project, 1536-format plate, OD 615 nm (AID 637; in the data active means inhibition above about 30%). Particulars: yeast transport mutant growth, absorbance 615 nm, 18 h; stronger effect = higher value.
[9] abbreviates: H69AR cells + 2 uM doxorubicin, measured here: viability with 2 uM doxorubicin, stronger effect = lower value.
Setting [10] is: H69AR cells, compound alone cytotoxicity.

Chain of Receptor tyrosine-protein kinase erbB-2 (Homo sapiens) (P04626 whole entry, looked up): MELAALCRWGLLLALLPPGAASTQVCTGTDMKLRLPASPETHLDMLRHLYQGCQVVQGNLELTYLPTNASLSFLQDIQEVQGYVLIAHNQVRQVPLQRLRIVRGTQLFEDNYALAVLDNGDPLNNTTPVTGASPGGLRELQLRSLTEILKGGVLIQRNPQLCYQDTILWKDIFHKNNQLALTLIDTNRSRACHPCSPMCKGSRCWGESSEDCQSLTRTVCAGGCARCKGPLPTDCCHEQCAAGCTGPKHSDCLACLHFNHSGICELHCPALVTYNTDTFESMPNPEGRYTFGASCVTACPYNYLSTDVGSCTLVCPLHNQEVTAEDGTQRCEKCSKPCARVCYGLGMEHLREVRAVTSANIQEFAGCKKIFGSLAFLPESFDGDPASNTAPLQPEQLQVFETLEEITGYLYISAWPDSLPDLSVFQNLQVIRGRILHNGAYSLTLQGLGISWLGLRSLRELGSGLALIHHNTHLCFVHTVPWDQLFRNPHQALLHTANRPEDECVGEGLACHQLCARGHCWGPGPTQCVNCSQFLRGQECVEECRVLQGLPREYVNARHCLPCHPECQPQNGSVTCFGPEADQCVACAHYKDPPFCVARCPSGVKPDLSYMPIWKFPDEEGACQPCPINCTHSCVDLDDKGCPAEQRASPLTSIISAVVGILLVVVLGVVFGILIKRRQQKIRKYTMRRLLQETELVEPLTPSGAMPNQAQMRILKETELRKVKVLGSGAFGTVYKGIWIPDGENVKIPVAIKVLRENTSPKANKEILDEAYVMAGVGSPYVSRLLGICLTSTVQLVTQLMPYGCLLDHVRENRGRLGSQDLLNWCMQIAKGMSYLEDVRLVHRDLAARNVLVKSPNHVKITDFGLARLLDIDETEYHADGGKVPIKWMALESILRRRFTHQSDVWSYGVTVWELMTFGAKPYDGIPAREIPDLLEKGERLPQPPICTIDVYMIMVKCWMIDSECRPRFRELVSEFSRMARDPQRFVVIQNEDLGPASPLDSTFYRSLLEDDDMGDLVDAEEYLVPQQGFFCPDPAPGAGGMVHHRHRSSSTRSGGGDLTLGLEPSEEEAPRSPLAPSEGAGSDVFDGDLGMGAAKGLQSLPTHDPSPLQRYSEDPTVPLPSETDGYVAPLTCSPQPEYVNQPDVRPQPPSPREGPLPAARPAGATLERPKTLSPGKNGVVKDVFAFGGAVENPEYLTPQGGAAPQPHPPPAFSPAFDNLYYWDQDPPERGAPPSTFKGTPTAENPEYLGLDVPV

The viability is a read-out of living cells in per cent, often relative to untreated cells. A word on the inhibition: it is the change of the read-out against control, counted positive when it falls. Turning to `Cc1noc(C)c1S(=O)(=O)NCCN1CCN(c2ccccc2)CC1`, the viability in assay [1] was 96%; in assay [3], 96% (inactive); in assay [4], 96.4% (inactive); in assay [5], 96.1% (inactive); in assay [6] (setting [9]), 92.7%; in assay [6] (setting [10]), 96.1%. Also, in assay [2], the Her2 level was 98.5% (inactive). The differential viability (reversal) in assay [6] (H69AR cells + 2 uM doxorubicin) is 3.43% (inactive). In addition, the inhibition in assay [7] and in assay [8] was -0.79% (inactive) in each case.

Take `COC(=O)Nc1ccc(S(=O)(=O)N2CCN(c3ccc(F)cc3)CC2)cc1`: the viability was 96.5% in assay [1]; 96.5% (inactive) in assay [3]; 86.9% (inactive) in assay [4]; 97.1% (inactive) in assay [5]; 94% in assay [6] (setting [9]); 97.1% in assay [6] (setting [10]). The Her2 level in assay [2] is 106% (inactive). Moreover, the differential viability (reversal) in assay [6] (H69AR cells + 2 uM doxorubicin) is 3.18% (inactive). The inhibition is -4.61% (inactive) in assay [7] and 9.84% (inactive) in assay [8].

Take `CC1Cc2cc(/C(O)=C3/C(=O)C(=O)N(CCN4CCOCC4)C3c3cccc(O)c3)ccc2O1` (stereo not given): the viability was 98.5% in assay [1]; 98.5% (inactive) in assay [3]; 98.9% (inactive) in assay [4]; 106% (inactive) in assay [5]; 104% in assay [6] (setting [9]); 106% in assay [6] (setting [10]). Further, the Her2 level in assay [2] is 120% (inactive). Further, in assay [6] (H69AR cells + 2 uM doxorubicin), the differential viability (reversal) is 2.56% (inactive). For the same compound, the inhibition is 3.2% (inactive) in assay [7] and -5.32% (inactive) in assay [8].

With `COc1cccc(N2CCN(Cc3cccnc3)CC2)c1`, the viability in assay [1] is 81.5%; in assay [3], 81.5% (inactive); in assay [4], 93% (inactive); in assay [5], 87.8% (inactive); in assay [6] (setting [9]), 95.4%; in assay [6] (setting [10]), 87.8%. Moreover, the Her2 level in assay [2] was 97.5% (inactive). In addition, the differential viability (reversal) in assay [6] (H69AR cells + 2 uM doxorubicin) was -7.62% (inactive). Moreover, the inhibition is -0.38% (inactive) in assay [7] and 3.33% (inactive) in assay [8].

Take `CCNCCNC(=O)c1c(O)c2ccccc2n(CC)c1=O`: the viability is 126% in assay [1]; 126% (inactive) in assay [3]; 84.7% (inactive) in assay [4]; 89.1% (inactive) in assay [5]; 84.3% in assay [6] (setting [9]); 89.1% in assay [6] (setting [10]). For the same compound, in assay [2], the Her2 level is 90.5% (inactive). The differential viability (reversal) in assay [6] (H69AR cells + 2 uM doxorubicin) is 4.78% (inactive). Besides, the inhibition in assay [7] is -4.87% (inactive); in assay [8], 0.81% (inactive).

Regarding `CCSc1ccccc1C(=O)Nc1cccc(OC)c1`, the viability in assay [1] is 110%; in assay [3], 110% (inactive); in assay [4], 115% (inactive); in assay [5], 98.4% (inactive); in assay [6] (setting [9]), 86.6%; in assay [6] (setting [10]) it was 98.4%. Further, the Her2 level in assay [2] was 97% (inactive). The differential viability (reversal) in assay [6] (H69AR cells + 2 uM doxorubicin) was 11.7% (inactive). The inhibition in assay [7] was -8.49% (inactive); in assay [8], -3.33% (inactive).

`O=S(=O)(c1cccc2nsnc12)N1CCN(c2ncccn2)CC1`: the viability in assay [1] is 87%; in assay [3], 87% (inactive); in assay [4], 105% (inactive); in assay [5] it was 86.9% (inactive); in assay [6] (setting [9]), 94.9%; in assay [6] (setting [10]), 86.9%. Further, in assay [2], the Her2 level is 96% (inactive). The differential viability (reversal) in assay [6] (H69AR cells + 2 uM doxorubicin) was -7.98% (inactive). Moreover, the inhibition in assay [7] is -7.16% (inactive); in assay [8], 3.61% (inactive).

`CC1(C)Cc2c(sc3ncnc(N)c23)CO1`: the viability in assay [1] is 116%; in assay [3], 116% (inactive); in assay [4], 96.6% (inactive); in assay [5], 95.6% (inactive); in assay [6] (setting [9]), 87.3%; in assay [6] (setting [10]) it was 95.6%. Besides, in assay [2], the Her2 level was 92.5% (inactive). Moreover, the differential viability (reversal) in assay [6] (H69AR cells + 2 uM doxorubicin) is 8.37% (inactive). Also, the values for the inhibition in assay [7] and in assay [8] were -7.47% (inactive) and 1.48% (inactive), respectively.

Turning to `COc1ccc(C2C3=C(CC(C)(C)CC3=O)Oc3ncn4nc(-c5cccnc5)nc4c32)cc1` (stereo not given), the viability in assay [1] is 96%; in assay [3], 96% (inactive); in assay [4] it was 108% (inactive); in assay [5] it was 105% (inactive); in assay [6] (setting [9]), 90.9%; in assay [6] (setting [10]) it was 105%. Moreover, the Her2 level in assay [2] was 84.5% (inactive). Besides, the differential viability (reversal) in assay [6] (H69AR cells + 2 uM doxorubicin) is 14.3% (inactive). Also, the inhibition in assay [7] was -9.05% (inactive); in assay [8], 0% (inactive).

Take `CC1=C(c2ccc(Cl)cc2)[N+](=O)C(C)(C)N1[O-]`: the viability in assay [1] was 99.5%; in assay [3], 99.5% (inactive); in assay [4] it was 110% (inactive); in assay [5] it was 89.6% (inactive); in assay [6] (setting [9]), 93.8%; in assay [6] (setting [10]), 89.6%. The Her2 level in assay [2] is 95.5% (inactive). In assay [6] (H69AR cells + 2 uM doxorubicin), the differential viability (reversal) is -4.19% (inactive). Besides, the inhibition in assay [7] is -4.52% (inactive); in assay [8], -10.2% (inactive).

Take `CCOC(=O)c1cc(-c2ccco2)nc2c1c(C)nn2CCC#N`: the viability in assay [1] was 96%; in assay [3], 96% (inactive); in assay [4] it was 98% (inactive); in assay [5], 68.3% (inactive); in assay [6] (setting [9]), 84.5%; in assay [6] (setting [10]) it was 68.3%. Also, in assay [2], the Her2 level was 101% (inactive). Also, the differential viability (reversal) in assay [6] (H69AR cells + 2 uM doxorubicin) was -16.2% (inactive). For the same compound, the results for the inhibition in assay [7] and in assay [8] were 4.05% (inactive) and 3.97% (inactive), respectively.

On to `C=CCn1c(N)c(C(=O)NCCC2=CCCCC2)sc1=S`, for which the viability in assay [1] is 85.5%; in assay [3] it was 85.5% (inactive); in assay [4], 44.6% (inactive); in assay [5], 83.2% (inactive); in assay [6] (setting [9]), 76%; in assay [6] (setting [10]) it was 83.2%. In assay [2], the Her2 level is 92.5% (inactive). For the same compound, the differential viability (reversal) in assay [6] (H69AR cells + 2 uM doxorubicin) was 7.14% (inactive). Moreover, the inhibition in assay [7] is -6.49% (inactive); in assay [8] it was -0.95% (inactive).

On to `CC(C)=CC(=O)Nc1ccc(Br)cc1`, for which the viability in assay [1] was 77.5%; in assay [3], 77.5% (inactive); in assay [4], 107% (inactive); in assay [5], 98.2% (inactive); in assay [6] (setting [9]), 91.5%; in assay [6] (setting [10]), 98.2%. The Her2 level in assay [2] was 104% (inactive). The differential viability (reversal) in assay [6] (H69AR cells + 2 uM doxorubicin) was 6.66% (inactive). The inhibition in assay [7] is 1.45% (inactive); in assay [8] it was -9.35% (inactive).

For the compound `COc1cc(NS(=O)(=O)N2CCCC2)cc(OC)c1OC`, the viability was 83.5% in assay [1]; 83.5% (inactive) in assay [3]; 94.8% (inactive) in assay [4]; 92.2% (inactive) in assay [5]; 83.8% in assay [6] (setting [9]); 92.2% in assay [6] (setting [10]). In addition, the Her2 level in assay [2] was 95.5% (inactive). For the same compound, the differential viability (reversal) in assay [6] (H69AR cells + 2 uM doxorubicin) is 8.42% (inactive). The figures for the inhibition in assay [7] and in assay [8] were -7.57% (inactive) and -2.95% (inactive), respectively.

Regarding `O=C(c1cnsn1)N1CCN(c2ccccn2)CC1`, the viability in assay [1] is 122%; in assay [3] it was 122% (inactive); in assay [4], 100% (inactive); in assay [5], 102% (inactive); in assay [6] (setting [9]), 91.7%; in assay [6] (setting [10]) it was 102%. Further, in assay [2], the Her2 level was 75% (inactive). In addition, the differential viability (reversal) in assay [6] (H69AR cells + 2 uM doxorubicin) is 10.7% (inactive). For the same compound, the inhibition in assay [7] is -0.66% (inactive); in assay [8], -5.87% (inactive).

In the case of `COC(=O)c1cc(Br)c(=O)n(-c2ccc(OC)cc2)c1`, the viability was 96.5% in assay [1]; 96.5% (inactive) in assay [3]; 100% (inactive) in assay [4]; 94.5% (inactive) in assay [5]; 86.8% in assay [6] (setting [9]); 94.5% in assay [6] (setting [10]). The Her2 level in assay [2] is 93.5% (inactive). For the same compound, the differential viability (reversal) in assay [6] (H69AR cells + 2 uM doxorubicin) is 7.62% (inactive). The inhibition in assay [7] is -2.8% (inactive); in assay [8], 0.65% (inactive).
